This note sets out measurements from ChEMBL document CHEMBL1153396, “Carbonic anhydrase inhibitors. Inhibition of the beta-class enzymes from the fungal pathogens Candida albicans and Cryptococcus neoformans with aliphatic and aromatic carboxylates” (Bioorg Med Chem, 2009).

The target of test [1] is T1, Carbonic anhydrase (Candida albicans (strain SC5314 / ATCC MYA-2876) (Yeast), UniProt Q5AJ71).
T1 sequence (Q5AJ71 whole entry): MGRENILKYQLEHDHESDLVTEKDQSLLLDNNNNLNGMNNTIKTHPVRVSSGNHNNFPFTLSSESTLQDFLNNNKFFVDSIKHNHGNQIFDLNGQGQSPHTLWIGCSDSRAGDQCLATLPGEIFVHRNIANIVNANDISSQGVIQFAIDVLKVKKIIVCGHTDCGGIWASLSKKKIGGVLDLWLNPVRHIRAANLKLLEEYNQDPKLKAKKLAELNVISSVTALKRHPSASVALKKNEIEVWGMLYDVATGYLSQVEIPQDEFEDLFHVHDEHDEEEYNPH
As to the kind of experiment: Inhibition of Candida albicans Nce103. The method in brief:
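Recombinant purified C. albicans Nce103. Stopped-flow CO2 hydration assay with phenol red indicator (0.2 mM) read at 557 nm. Tris buffer pH 8.3 with 20 mM Na2SO4 or NaClO4 for ionic strength. CO2 1.7–17 mM. Initial rates over 10–100 s, uncatalyzed rate subtracted. Enzyme and inhibitor preincubated 15 min at room temperature. Ki by non-linear least squares from three assays.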

In test [2] the target is Carbonic anhydrase 2 (Homo sapiens, UniProt P00918). The test is described as follows: Inhibition of human carbonic anhydrase2.
The nature of test [3]: Inhibition of Cryptococcus neoformans Can2. In short, it runs like this:
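Recombinant purified Can2. Stopped-flow CO2 hydration assay read with 0.2 mM phenol red at 557 nm, in TRIS pH 8.3 with 20 mM NaClO4 or Na2SO4 for ionic strength. Initial rates followed over 10–100 s, CO2 1.7–17 mM, uncatalyzed rate subtracted. Enzyme and inhibitor preincubated 15 min at room temperature. Ki from non-linear least squares, mean of at least three determinations.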

pKi: −log10 of the molar value.

A word on the pKi: it is −log10 of the Ki, conventionally taken in molar units. In the case of `CCC(=O)[O-].[Na+]` [SODIUM PROPIONATE], the pKi is 4.29 in test [1], 3.02 in test [2] and 3.39 in test [3].

`O=C([O-])/C=C\C(=O)[O-].[Na+].[Na+]` [SODIUM MALEATE]: the negative logarithm of the Ki (pKi) in test [1] was 5.07; in test [2], 3.00; in test [3], 5.06.

Regarding `CC(=O)C(=O)O` [PYRUVATE SODIUM], the pKi in test [1] was 3.98; in test [3], 3.10.

For the molecule `CC(=O)[O-].[Na+]` [SODIUM ACETATE], the negative-log Ki (pKi) in test [1] is 4.44; in test [3], 5.14.

`O=C(O)c1c(F)c(F)cc(F)c1F`: the figures for the pKi in test [1] and in test [3] were 4.21 and 4.31, respectively.

`O=C([O-])C[C@H](O)C(=O)[O-].[Na+].[Na+]`: the pKi in test [1] was 4.06; in test [2] it was 2.73; in test [3], 3.05.

On to `C[C@H](O)C(=O)[O-].[Na+]`, for which the figures for the pKi in test [1], in test [2] and in test [3] were 4.33, 2.49 and 3.02, respectively.

Consider `O=C([O-])CC(=O)[O-].[Na+].[Na+]` [DISODIUM MALONATE], for which the figures for the pKi in test [1] and in test [3] were 4.58 and 3.10, respectively.

Regarding `CCCCC(=O)[O-].[Na+]` [SODIUM VALERATE], the pKi in test [1] was 4.03; in test [2], 3.59; in test [3], 4.37.

Take `CCCC(=O)[O-].[Na+]` [SODIUM BUTYRATE]: the pKi in test [1] is 4.57; in test [2], 2.99; in test [3], 3.65.

`O=C([O-])C(=O)[O-].[Na+].[Na+]` [SODIUM OXALATE]: the pKi in test [1] is 4.42; in test [3], 4.17.

As to `O=C([O-])CC(O)(CC(=O)[O-])C(=O)[O-].[Na+].[Na+].[Na+]` [SODIUM CITRATE], the negative logarithm of the Ki (pKi) in test [1] was 4.41; in test [3], 4.05.

As to `O=C([O-])c1ccccc1.[Na+]` [SODIUM BENZOATE], the pKi was 4.61 in test [1] and 2.90 in test [3].

On to `O=C[O-].[Na+]` [SODIUM FORMATE], for which the pKi is 4.45 in test [1] and 4.27 in test [3].
